Bioassay records deposited in PubChem BioAssay by several laboratories.
Only some compounds are listed: those with a hit (about 2.2% of all), similar ones and a draw of the others.
Granule exo inh: lytic granule exocytosis inhibition. hit rate 0.66% among 360,000. TALL-104 LAMP-1 surface exposure, flow cytometry; cells stimulated with thapsigargin and PMA. inhibition, % at 10 µM. AID 651702;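 active = inhibition above about 55%, limit read from the data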
ABHD5-PLIN5 inh: blocks binding of human ABHD5 to perilipin-5. Q00G26+Q8WTS1. Split G. princeps luciferase complementation, luminescence, 4 h. inhibition, % at 4 µM. hit rate 0.78% among 360,000;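 active = inhibition above the mean inhibition across every tested compound plus 3 SD, cut at about 22% in these data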;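 also: 0% = DMSO only wells and the 100% control is not disclosed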
HKDC1 inhibitor: inhibitors of human hexokinase HKDC1 | recombinant HKDC1, G6PDH/diaphorase resazurin coupled fluorescence | inhibition, % at 20 µM | hit rate 0.16% among 340,000 | AID 493160;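 active = inhibition above about 35% when tested at 20 µM, limit read from the data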;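 also: plate controls were DMSO wells with enzyme for no effect and DMSO wells lacking enzyme for full effect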
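Material – in-house recombinant HK5 (HKDC1) enzyme · Quantity – HKDC1 at 5 µg/mL · Buffer or medium – pH 8.0 Tris buffer with 10 mM MgCl2 · Reagent – glucose with 1 mM ATP · Dosing – single 20 µM dose · Times – reaction time 90 min, room temperature, protected from light · Technique – resorufin fluorescence at 613 nm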
PfGluPho inh: PfG6PD (Plasmodium falciparum) enzyme inhibition; inhibition, % at 20 µM; PfGluPho enzyme, NADPH resazurin-diaphorase fluorescence; hit rate 0.78% among 350,000;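 active = inhibition reaching at least a set limit at 20 µM in the primary screen, cut at about 59% in these data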;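 also: 0% = DMSO wells with substrate and 100% = DMSO wells lacking glucose-6-phosphate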
Numbers without * were called inactive; . = no result given; ! = a repeat was not active.

SMILES	Granule exo inh	ABHD5-PLIN5 inh	HKDC1 inhibitor	PfGluPho inh
O=C(/C=C/c1cccs1)N1CCCCC1	2	3	-14	-1
O=C1CSC(=S)N1/N=C/c1ccc(O)c(O)c1O	2	2	21	79*
Cc1ccc(/C=C/C(O)=C2/C(=O)N(C)C3(C)CC2c2ccccc2O3)cc1 (configuration not stated)	1	22*	5	19
CS(=O)(=O)c1sc(C#N)c2c1C(=O)CC(c1ccccc1)C2 (configuration not stated)	42	57*	30	33
CC(C)c1nnc(NC(=O)CCS(=O)(=O)Cc2ccccc2)s1	1	-10	-7	-13
COCCCNC1=C(Cl)C(=O)c2ccccc2C1=O	56*	-7	-4	-172
COc1ccc(C(=O)NCCOc2ccccc2Cl)c(OC)c1OC	3	-4	3	-5
O=C(O)CCCN1C(=O)/C(=C\c2ccc(-c3nc4ccccc4s3)o2)SC1=S	76*	-5	5	11
CC1=C(C(=O)OCc2ccccc2)C(c2ccc([N+](=O)[O-])cc2)NC(=O)N1CCCC(=O)O (configuration not stated)	62*	-2	-4	15
Clc1ccc2c(N/N=C/c3ccccc3Br)ccnc2c1	92*	1	-8	1
Cc1cccc(/C=C/C(=O)c2cc(Br)ccc(=O)c2O)c1	5	23*	19	35
O=c1[nH]c2ccccc2c(O)c1-[n+]1ccccc1	-2	-8	-8	40
Cc1cccc2cc(/C=N/Nc3ccc(C(=O)O)cc3)c(Cl)nc12	9	2	3	-19
O=C(Nc1nc(-c2ccccc2)cs1)c1ccc(N2CCOCC2)c([N+](=O)[O-])c1	84*	10	-3	1
COc1ccc(N2CCN(C(=S)NCCc3ccccc3)CC2)cc1	0	-4	-3	-1
O=C(C[C@H]1C/C=C\CC[C@@H](Cc2ccc(F)cc2)C(=O)OCCNC1=O)NCCO	24	1	0	-15
O=C(CSc1nnc(-c2c[nH]c3ccccc23)o1)N(Cc1ccccc1)c1ccc(F)cc1	78*	-5	0	10
O=C(/C=C/c1ccc2c(c1)OCO2)c1ccc(F)cc1	5	22*	13	23
CC(C)n1c2ccccc2c2cc([N+](=O)[O-])ccc21	-3	0	-9	26
CC(c1ccccc1)C1C(C#N)=C(N)OC2=C1C(=O)CC(C)(C)C2 (configuration not stated)	75*	-4	0	2
O=[N+]([O-])c1ccc2c(c1)N([O-])C1(CCCCC1)[N+]2=O	.	.	23	60*
O=C(O)/C=C/C(=O)Nc1ccc(OC(F)(F)F)cc1Br	4	4	2	-21
Cc1ccccc1NC1=C/C(=N\S(=O)(=O)c2cccs2)c2ccccc2C1=O	34	-9	63*	99*
CCCN(CCC)CC(O)Cn1cc(/C=C/C(=O)c2ccccc2)c2ccccc21 (configuration not stated)	92*	18	15	25
O=C(NCc1cccnc1)C1Cc2c(-c3ccc(Cl)cc3)ccnc2O1 (configuration not stated)	1	-1	.	.
SMILES	Granule exo inh	ABHD5-PLIN5 inh	HKDC1 inhibitor	PfGluPho inh
CCCC(=O)Nc1nc(-c2ccc(OC)cc2)cs1	-2	-1	-2	17
CCN(CC(=O)NCc1cccs1)C(=O)c1ccc(S(=O)(=O)Nc2ccccc2Cl)cc1	12	-3	-6	-12
CCn1nc(C)cc1C(=O)Sc1cccc(Cl)c1	68*	3	-2	25
COc1ccccc1NC(=O)CSc1nnnn1-c1ccc(F)cc1	2	2	-7	-4
CCOC(=O)C[n+]1c(C)sc2ccc(OC)cc21	75*	-9	0	45
C=CCNS(=O)(=O)NC(=O)C1=C(N2CCCC2)COC1=O	-10	17	-1	-4
CCOC(=O)[C@]12CCCC=C1N(Cc1ccco1)C(=O)[C@H](CC(=O)NCc1cccc3ccccc13)C2	1	3	.	.
CC(=O)Sc1nc(-c2ccccc2)[nH]c1S(=O)(=O)c1ccc(C)cc1	.	.	-3	65*
Oc1ccc(C[C@H]2CN([C@@H](Cc3ccc(O)cc3)CN3CCC[C@@H]3CN3C(=S)NC[C@@H]3Cc3ccccc3)C(=S)N2CCc2ccccc2)cc1	34	27*	.	.
COc1cc(NS(=O)(=O)c2cc(C(=O)NCCc3ccccn3)ccc2OC)cc(OC)c1	-3	5	-4	13
CC(=O)OC[C@]1(OC(C)=O)C[C@@]23CC[C@H]4[C@@](C)(CCC[C@@]4(C)C(=O)O)[C@@H]2CC[C@@H]1C3	-6	-3	0	-9
Cc1cc(C=C2C(=O)c3ccccc3C2=O)c(C)n1-c1ccccc1	-4	-2	-8	37
COc1ccccc1-c1cc(C(F)(F)F)nc(N2CCCC2)n1	-4	-2	7	-12
Cc1ccc(-c2ccc(C(=O)Nc3cccc(F)c3)o2)c2ccccc12	-2	2	10	28
Cc1nc2cc(NC(=O)N3CCN(c4ccccn4)CC3)ccc2o1	2	1	-3	35
Cc1ccccc1OCC(=O)Nc1sc2c(c1C#N)CC(C)(C)NC2(C)C	59*	-2	-4	-15
CCCC[C@@H]1Cc2[nH][nH]c(=O)c2[C@@H](c2ccc(Cl)cc2)O1	-3	23*	.	.
COc1ccc(/C=N/NC(=O)c2cccnc2)cc1COc1ccc([N+](=O)[O-])cc1	61*	3	-2	13
O=C(O)c1cccc2c1C(=O)c1ccccc1-2	-1	-1	4	-9
CNc1ccc(Br)cc(C(=O)/C=C/c2cccc(Cl)c2Cl)c1=O	98*	20	23	48
O=C(c1ccccc1)c1c2c(cc3sc4ccccc4[n+]13)-c1cccc3cccc-2c13	88*	16	25	-1
CCN(CC)CCCNC(=O)CSc1nc(C)cc(C)n1	3	2	-7	2
COc1ccc(NC(=O)/C(Cl)=C(/Cl)S(=O)(=O)Cc2ccc(C)cc2)cn1	97*	64*	17	16
N#Cc1cccc(C#N)c1Oc1ccc(S(=O)(=O)Nc2ccc(Cl)cc2)cc1	8	5	3	-27
O=C1C(Cl)=C(Nc2ccccc2)C(=O)c2ccccc21	42	4	-38	-17
O=C(N[C@@H]1c2ccccc2CC[C@@H]1OCc1ccccc1)c1ccc(C(F)(F)F)cc1	5	-5	2	13
O=C1CSC(c2nn(-c3ccccc3)cc2-c2cc3ccccc3oc2=O)N1Cc1ccco1 (configuration not stated)	1	23*	-8	13
COc1ccc(NC(=O)/C=C/c2cc(Br)ccc2OC)cc1	-5	8	4	19
